# WT yeast gro inh = growth inhibition of WT strain, primary screen, mitochondrial fusion inhibitor project, WT and mutant strains, chemical genetic; inhibition, % at 10 µM; AID 1362, 2008; 2.1% of 190,000 active; mitochondrial fusion phenotypic screen; in the data active means inhibition above about 58%; tested in S. cerevisiae
# Diaph act CS = compounds boosting diaphorase resazurin reduction – biochemical, uHTS, resorufin fluorescence, counter-screen for diaphorase-coupled primary assays, primary screen; Diaphorase/resazurin coupled assay, 16 min; active compounds read high; 1 = vehicle wells, 0 = NADH-free wells; activation factor at 20 µM; 0.005% of 190,000 active; AID 1229, 2008;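 active means diaphorase activity raised at least twofold by the compound at 20 µM; inactive means activation factor below 2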
#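 System – purified diaphorase enzyme from Clostridium kluyveri · Input – enzyme 0.07 U/mL final · Also added – final NADH 0.114 mM, resazurin 0.1 mM · Measured by – fluorescence of resorufin, 544 nm excitation, 590 nm emission · Timing – 16 min enzyme reaction, ambient temperature · Measure – resorufin increase flagging diaphorase activators or reducers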
# PMI act = activators of human PMI, primary screen, biochemical, fluorescence intensity, near-Km mannose 6-phosphate. Mannose-6-phosphate isomerase (Homo sapiens), P34949. purified human PMI, coupled resazurin fluorescence, 20 min; active compounds read high; 1 = vehicle control, 0 substrate-free wells. activation factor at 20 µM. 0.005% of 190,000 active. AID 1214, 2008;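 active means activation factor of 2 or more at 20 µM, relative to plate controls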
# Target sequence (P34949 whole entry, looked up): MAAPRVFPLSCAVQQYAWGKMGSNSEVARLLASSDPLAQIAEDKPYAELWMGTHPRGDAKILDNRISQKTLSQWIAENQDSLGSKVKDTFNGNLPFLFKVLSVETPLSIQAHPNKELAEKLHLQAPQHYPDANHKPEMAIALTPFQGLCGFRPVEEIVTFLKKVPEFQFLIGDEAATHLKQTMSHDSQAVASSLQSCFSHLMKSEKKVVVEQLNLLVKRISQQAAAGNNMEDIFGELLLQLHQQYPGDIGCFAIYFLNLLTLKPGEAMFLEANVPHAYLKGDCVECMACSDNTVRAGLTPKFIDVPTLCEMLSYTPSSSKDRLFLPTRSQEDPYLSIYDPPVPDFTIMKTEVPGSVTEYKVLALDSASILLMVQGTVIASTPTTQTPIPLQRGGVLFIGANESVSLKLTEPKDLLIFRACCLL
# PMI act hi M6P = human PMI activators, high substrate, primary screen, biochemical, fluorescence intensity, near-saturating mannose 6-phosphate; Mannose-6-phosphate isomerase (Homo sapiens), P34949; coupled PMI enzyme assay, resazurin fluorescence, 20 min; active compounds read high; 1 = untreated enzyme, 0 = substrate-free blank; activation factor at 20 µM; 0.34% of 190,000 active; AID 1216, 2008;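 active means activation factor of 2 or more at 20 µM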
#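 Test system: human PMI in coupled enzyme assay; Input: PMI at 15 ng/mL final; Medium: HEPES buffer, pH 7.4; Schedule: 20 min incubation at room temperature; Technique: resorufin fluorescence at Ex 544/Em 590 nm; Compound: 20 µM single dose; Probe or stimulus: Near-saturating mannose-6-phosphate, 1.0 mM.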
# L major viab = Leishmania major promastigote growth inhibition, primary screen | inhibition, % at 10 µM | Leishmania major promastigotes, resazurin fluorescence viability | AID 1063, 2008 | 9% of 200,000 active; in the data active means inhibition above about 50%;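 further: promastigotes grown with compound for 44 hours at 28 °C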
# * hit, by the source's call; / = not tested or not shown. A selection: hits, their analogues and other compounds. The true share with any hit is near 10%.
SMILES,WT yeast gro inh,Diaph act CS,PMI act,PMI act hi M6P,L major viab
CSC1=NC(C(Cl)(Cl)Cl)N=C(c2ccc(C)cc2)N1 (stereo not drawn),-13,0.9,1.9,2.3*,-1
CCN(CC(=O)Nc1cccc(OC)c1)C(=O)c1ccc(C)s1,-8,1.1,1.1,1.1,9
CC(C)C(c1nnnn1C(C)(C)C)N1CCN(c2cccc(Cl)c2)CC1 (stereo not drawn),75*,0.8,1,0.9,16
CC12CC(NC(=O)N1c1cccc(C(=O)NCc3ccccc3)c1)c1ccccc1O2 (stereo not drawn),-13,0.9,1,0.9,-2
Cc1ccc2c(c1)N(CC(=O)NCCc1c[nH]c3ccccc13)C(=O)CO2,-6,0.8,0.9,0.9,53*
Cc1cc(C)c(C(=O)Nc2ccc(Br)c(C(F)(F)F)c2)c(C)c1,81*,0.9,1,1,98*
CCOC(=O)c1sc(NC(=O)Nc2ccc(Cl)cc2)cc1C,85*,0.9,0.9,0.9,89*
C[n+]1c2n(c3ccccc31)N=C(c1ccc(-c3ccccc3)cc1)CS2,87*,1.3,1,1,100*
C/C(N)=C(/C#N)C(=O)CSc1nnnn1-c1ccccc1,94*,0.7,0.9,0.9,-3
Cc1ccc(C(=O)NC(=S)/C=C2\N(C)c3ccccc3C2(C)C)cc1,67*,0.3,0.7,0.8,22
Nc1c(S(=O)(=O)c2ccccc2)csc1C(=O)O,-5,1,1,1,-9
Fc1ccc(Cn2nnc(-c3ccc(CN4CCOCC4)cc3)n2)cc1,23,1.1,1,1,95*
O=C(OC(C(=O)NCc1ccc2c(c1)OCO2)c1ccncc1)c1ccc(Cl)nc1 (stereo not drawn),-1,1,1.1,1.1,-5
CC(=O)Nc1ccc(NC(=O)c2ccccc2CCc2ccccc2)cc1,5,1,0.9,0.9,-4
CC(O/N=C/c1ccccc1OC(F)F)C(=O)Nc1cccc(S(=O)(=O)N2CCOCC2)c1 (stereo not drawn),14,0.8,0.8,0.9,51*
O=C(COC(=O)c1cccnc1)Nc1ccc2c(c1)OCO2,6,0.8,0.9,0.8,4
CCOC(=O)N1CCN(C(=S)Nc2ccc(C)c(C)c2)CC1,0,0.9,1,1,-4
CCN(C(=O)COC(=O)c1ccc2c(=O)n3c(nc2c1)CCC3)C1CCS(=O)(=O)C1 (stereo not drawn),-16,1,1.1,0.9,2
CCC1(CC)Cc2ccccc2C(C2=C(O)CC(C)(C)CC2=O)=N1,-4,0.9,1,1,-1
C=CCc1cc(Cl)ccc1OCCCNCCO,5,0.9,0.9,0.9,98*
Cc1cc(=O)oc2cc(OCC(=O)NCc3ccccn3)ccc12,0,0.9,0.9,0.9,3
CCN1CCCC1CN(Cc1cc2ccc(C)cc2[nH]c1=O)C(=S)Nc1ccc(OC)cc1OC (stereo not drawn),12,0.8,0.8,0.6,3
COc1ccc(C(=O)O/N=C(/c2ccccc2)c2ccncc2)cc1,-7,0.9,0.9,0.9,1
Oc1ccc(-c2cn3c(n2)SCC3)cc1O,19,0.5,0.4,0.5,98*
CC(C)Cc1ccc(C(C)NC(=O)c2ccc(=O)[nH]c2)cc1 (stereo not drawn),-4,0.9,1,0.9,-6
SMILES,WT yeast gro inh,Diaph act CS,PMI act,PMI act hi M6P,L major viab
COc1cccc(C(=O)OCC(=O)c2c[nH]c3ccccc23)c1O,2,0.8,1,1,26
O=C(/C=C/c1ccc(S(=O)(=O)N2CCOCC2)cc1)NCc1ccccc1Cl,-15,1,1,1,80*
O=C(CN(c1ccccc1)S(=O)(=O)c1ccccc1)N/N=C/c1ccco1,-20,0.9,1,1,43
O=c1[nH]c2c(s1)C(c1ccccc1)C1C3CCC(C3)C1S2 (stereo not drawn),31,1,0.9,0.9,-10
COc1ccc(NCc2nc3ccccc3n2CCOc2ccccc2)cc1,21,1,0.8,0.9,87*
CCCCCCCn1c2c(c(=N)c3ccccc31)CCC2,81*,1.2,1,1,100*
CN(Cc1cnn(C)c1)S(=O)(=O)c1cccc([N+](=O)[O-])c1,-5,0.9,1.1,1.1,-1
CCOc1ccc(CCNC(=O)c2cccc(C#N)c2)cc1OCC,-5,1,1,1,0
CCc1nnc(NC(=O)Cc2cc(OC)c(OC)c(OC)c2)s1,-8,1,1,1,6
COc1cccc2c(=O)cn[nH]c12,-14,0.9,1,1,-2
CCCCOc1ccc(/C=C/C(=O)OCC(=O)NC(=O)NCC(C)C)cc1OCC,-7,1,1,1,-4
CCCCCC(C)NC(=O)c1ccoc1C (stereo not drawn),78*,0.9,1.1,1,-1
CC(C)c1ccc(C(N)=S)cc1,14,0.9,1,0.9,-6
COc1cc(/C=C2/SC(=O)N(Cc3ccccc3Cl)C2=O)ccc1OCc1ccncc1,3,1.1,1,1.1,-1
COc1cccc([C@@H]2Oc3ccc(OC)cc3C(=O)[C@H]2O)c1,2,0.9,1,1,14
Cc1cccc(NC(=O)c2ccc(NCCc3ccccc3)c([N+](=O)[O-])c2)c1,0,0.9,0.9,1.1,-3
Cc1ccc(S(=O)(=O)N(C)C)cc1NC(=O)COC(=O)c1ccc(Cl)cc1,4,0.9,1,1,-6
Oc1ccc(/C=N/NC(=S)Nc2cccnc2)cc1O,-9,0.5,0.6,0.9,0
CC(C)(C)NC(=O)c1cc([N+](=O)[O-])ccc1N1CCCCC1,14,1,1,1.1,-2
COc1cc(/C=C/C(=O)c2ccc(NS(=O)(=O)c3ccc(C)cc3)cc2)ccc1OC(F)F,-22,0.9,0.9,0.9,98*
COCCn1nnnc1CN(CCc1ccc(OC)c(OC)c1)Cc1cc2ccc(C)cc2[nH]c1=O,16,0.8,1.4,1.4,97*
CCOC(=O)Cn1c(CN2CCN(C(c3ccccc3)c3ccccc3)CC2)nc2c1c(=O)n(C)c(=O)n2C,1,0.9,1,1,53*
O=C(/C(=C/O)N=Nc1ccccc1Cl)c1ccccc1,-6,0.8,0.9,0.9,-6
COc1ccc(CC(=O)Nc2cccc(S(=O)(=O)N3CCCCCC3)c2)cc1OC,-19,0.8,0.8,0.9,84*
O=C(Nc1ccccc1Cl)c1ccccc1Cc1ccccc1,9,0.8,0.9,1.1,-5

# Assay outcomes deposited in PubChem by several laboratories.
